Assay results from different studies.
Protocols differ between the studies behind these lines.
Target: Serine/threonine-protein kinase PAK 2 (PAK2, Homo sapiens, UniProt Q13177)

Cc1ccc(C(=O)NCc2ccsc2)cc1C#Cc1cn(C(C)C)c2ncnc(N)c12 — activity vs control (enzyme activity; inhibitor; 1 µM): 79%
CO[C@@H](C)c1c(Nc2ccc([C@H](N(C)C(=O)C3CCS(=O)(=O)CC3)C(F)(F)F)cc2)cnc2cc(Cl)nn12 — remaining binding (cell-free assay; competition with immobilised ligand; 1 µM): 76%
Cn1c(=O)n(-c2ccc(C(C)(C)C#N)cc2)c2c3cc(-c4cnc5ccccc5c4)ccc3ncc21 — remaining activity (enzyme activity; inhibitor; 10 µM): 87%
COc1ccc2c(c1)O[C@H](c1ccc(OC)c(OC)c1)C[C@@H]2NC(=O)C1(c2ccc3c(c2)OC(F)(F)O3)CC1 — remaining binding (cell-free assay; competition with immobilised ligand; 1 µM): 100%
Cc1ccc(C(=O)Nc2ccc(CN3CCN(C)CC3)c(C(F)(F)F)c2)cc1C#Cc1cnc2cccnn12 — remaining activity (enzyme activity; inhibitor; 23.5 nM): 70%
COc1cc(/C=C/C(=O)CC(=O)/C=C/c2ccc(O)c(OC)c2)ccc1O — activity vs control (enzyme activity; inhibitor; 1 µM): 84%
CS(=O)(=O)N1CCCC(NC(=O)[C@H](CCC2CCCCC2)NC(=O)c2ccc(CNC(=O)c3cnc4ccccn34)cc2)C1 (some centres unmarked) — remaining binding (cell-free assay; competition with immobilised ligand; 0.1 µM): 93%
COc1cc2ncnc(Nc3ccc(F)c(Cl)c3)c2cc1OCCCN1CCOCC1 — remaining signal (cell-free assay; 0.5 µM): 100%
O=C1CCc2cc(Nc3cc(OC4CCOCC4)c([N+](=O)[O-])cc3Cl)ccc2N1 — remaining binding (cell-free assay; competition with immobilised ligand; 1 µM): 96%
CCN(CC)CCNC(=O)c1c(C)[nH]c(/C=C2\C(=O)Nc3ccc(F)cc32)c1C — inhibition (enzyme activity; inhibitor; 10 µM): 8%
CN([C@@H]1CCc2c(CC(=O)O)c3ccccc3n2C1)S(=O)(=O)c1ccc(F)cc1 — remaining binding (cell-free assay; competition with immobilised ligand; 1 µM): 100%
O=C(Nc1cnn(-c2csc(C(=O)NC3COC3)c2)c1)Nc1c(F)cccc1Cl — remaining activity (enzyme activity; inhibitor; 5 µM): 95.3%
N#CCCc1ccc2c(c1)-c1[nH]c3ccc([N+](=O)[O-])cc3c1CC(=O)N2 — remaining signal (cell-free assay; 0.5 µM): 55.6%
O=C(Nc1cnn(-c2csc(C(=O)NC3COC3)c2)c1)Nc1ccccc1Cl — remaining activity (enzyme activity; inhibitor; 5 µM): 90.1%
CC(C)(O)[C@H]1CC[C@H](Nc2ccc3ncc(-c4cccc(C(F)(F)F)c4)n3n2)CC1 — remaining activity (enzyme activity; inhibitor; 1 µM): 93.4%
CC(C)(C)c1nc2c(s1)c1nc(N)ncc1c1ccc(NS(=O)(=O)c3c(F)cccc3F)c(F)c12 — remaining activity (enzyme activity; inhibitor; radiometric; 1 µM): 102%
COc1cc2ncnc(Nc3ccc(Oc4ccccc4)cc3C)c2cc1OC — inhibition (enzyme activity; inhibitor; 1 µM): 2%
CCCS(=O)(=O)Nc1ccc(F)c(C(=O)c2c[nH]c3ncc(-c4ccc(Cl)cc4)cc23)c1F — inhibition (enzyme activity; inhibitor; 1 µM): < 10%
COc1cc(Nc2cnc(C#N)c(O[C@H](C)CN(C)C)n2)ncc1-c1cnn(C)c1 — remaining activity (enzyme activity; inhibitor; radiometric; 1 µM): 100%
Cc1ccc(Nc2nccc(N(C)c3ccc4c(C)n(C)nc4c3)n2)cc1S(N)(=O)=O — inhibition (enzyme activity; inhibitor; 10 µM): 24%
CNCc1ccc(-c2cc(-c3nc(-c4ccc(S(=O)(=O)C(C)C)cc4)cnc3N)on2)cc1 — inhibition (enzyme activity; inhibitor; 2 µM): 6%
Nc1ncnc2occ(-c3ccc(NC(=O)Nc4cc(C(F)(F)F)ccc4F)cc3)c12 — remaining signal (cell-free assay; inhibitor; 20 µM): 60%
C#Cc1cccc(Nc2ncnc3cc(OCCOC)c(OCCOC)cc23)c1 — remaining signal (cell-free assay; 0.5 µM): 99.1%
Nc1cnc(N2CCc3cc(S(=O)(=O)Nc4c(F)cc(Cl)cc4F)cc(N4CCCC4=O)c32)nc1 — remaining binding (cell-free assay; competition with immobilised ligand; 1 µM): 78%
CN1CC(Oc2cnc(C#N)cc2-c2ccn3nc(NC(=O)C4CC4)cc3c2)C1 — inhibition (enzyme activity; inhibitor; 1 µM): -7%
O=S(=O)(NC1CCC(c2cc(F)ccc2F)(S(=O)(=O)c2ccc(Cl)cc2)CC1)C(F)(F)F (centres unmarked) — remaining binding (cell-free assay; competition with immobilised ligand; 1 µM): 100%
Clc1ccc(Nc2nnc(Cc3ccncc3)c3ccccc23)cc1 — remaining signal (cell-free assay; 0.5 µM): 101%
CCN(CC)c1ccc(C2=NNC(=O)CC2C)cc1[N+](=O)[O-] (centres unmarked) — remaining activity (enzyme activity; inhibitor; 10 µM): 98%
Cn1cc(Cl)c2c(Oc3c(F)cc(Nc4cc(Cl)nc(N)n4)cc3F)ccnc21 — remaining binding (cell-free assay; competition with immobilised ligand; 0.1 µM): 100%
CS(=O)(=O)Nc1cccc(-c2csc(NC(=O)CSc3nc4nccnc4c(=O)n3CCc3ccccc3)n2)c1 — inhibition (enzyme activity; inhibitor; 10 µM): 3%
FC(F)(F)Oc1cccc(-c2cnc3ccc(-c4ccncc4)nn23)c1 — activity vs control (enzyme activity; inhibitor; radiometric; 1 µM): 95%
Cc1cnc(NC2CCOCC2)nc1-n1cnc(C(=O)NC(CN)c2cc(F)cc(Cl)c2)c1 (centres unmarked) — remaining activity (enzyme activity; inhibitor; radiometric; 1 µM): 77%
